From ChEMBL document CHEMBL4118150, “2-Methylacrylamide as a bioisoster of thiourea group for 1,3-dibenzylthioureido TRPV1 receptor antagonists” (Bioorg Med Chem Lett, 2018)

Tests used:
[1] = biological target: T1, Transient receptor potential cation channel subfamily V member 1 (Rattus norvegicus, UniProt O35433); assay: Agonist activity at TRPV1 in neonatal rat DRG neurons assessed as increase in calcium influx after 10 mins in presence of 45Ca2+ by Beckman CP scintillation counting method
Method in brief: (§1)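 45Ca2+ uptake in cultured spinal sensory neurons from neonatal rat. Antagonist mode: derivatives were tested against 0.5 μM capsaicin, and IC50 is the concentration that cuts the capsaicin response by 50%. Agonist mode: EC50 is the concentration giving 50% of the maximal response. Values were estimated from at least 3 replicates at each concentration.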

[2] = biological target: T1, Transient receptor potential cation channel subfamily V member 1; assay: Antagonist activity at TRPV1 in neonatal rat DRG neurons assessed as inhibition of capsaicin-induced intracellular calcium after 10 mins in presence of 45Ca2+ by Beckman CP scintillation counting method; format: cell-based; method in brief: as §1
[3] = biological target: Transient receptor potential cation channel subfamily V member 1 (Rattus norvegicus) (UniProt O35433); assay: Potency index, ratio of IC50 for ATC-120 to IC50 for test compound for antagonist activity at TRPV1 in neonatal rat DRG neurons
Chain of Transient receptor potential cation channel subfamily V member 1 (Rattus norvegicus) (O35433 whole entry): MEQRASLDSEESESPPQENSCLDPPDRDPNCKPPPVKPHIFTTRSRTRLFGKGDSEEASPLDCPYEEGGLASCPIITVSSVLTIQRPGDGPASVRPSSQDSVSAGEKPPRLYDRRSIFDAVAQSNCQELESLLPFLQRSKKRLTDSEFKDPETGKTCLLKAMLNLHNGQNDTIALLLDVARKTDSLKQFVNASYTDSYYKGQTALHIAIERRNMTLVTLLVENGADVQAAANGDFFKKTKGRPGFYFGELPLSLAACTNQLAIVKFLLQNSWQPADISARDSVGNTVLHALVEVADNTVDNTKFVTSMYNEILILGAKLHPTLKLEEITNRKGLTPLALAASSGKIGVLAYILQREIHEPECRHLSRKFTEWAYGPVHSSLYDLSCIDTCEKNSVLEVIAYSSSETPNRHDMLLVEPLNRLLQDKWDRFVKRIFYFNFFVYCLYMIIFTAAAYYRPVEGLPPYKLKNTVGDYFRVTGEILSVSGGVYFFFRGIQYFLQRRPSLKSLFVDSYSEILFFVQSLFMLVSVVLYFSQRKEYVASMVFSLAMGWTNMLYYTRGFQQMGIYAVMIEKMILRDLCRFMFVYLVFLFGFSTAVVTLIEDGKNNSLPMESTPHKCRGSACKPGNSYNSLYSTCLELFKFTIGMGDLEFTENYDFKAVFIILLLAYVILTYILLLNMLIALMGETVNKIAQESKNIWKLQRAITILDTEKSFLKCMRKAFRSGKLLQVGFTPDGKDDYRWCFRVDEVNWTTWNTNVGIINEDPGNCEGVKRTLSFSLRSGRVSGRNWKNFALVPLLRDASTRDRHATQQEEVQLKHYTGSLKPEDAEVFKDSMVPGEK

T1 sequence (O35433 whole entry): as above

SMILES | EC50 [1] | IC50 [2] | Ratio IC50 [3]
C[C@@H](NC(=O)C#Cc1ccc(C(C)(C)C)cc1)c1ccc(NS(C)(=O)=O)cc1 | > 100 µM | – | –
C[C@@H](NC(=S)NCc1ccc(C(C)(C)C)cc1)c1ccc(NS(C)(=O)=O)cc1 | > 100 µM | – | –
C/C(=C\c1ccc(C(C)(C)C)cc1)C(=O)N[C@H](C)c1ccc(NS(C)(=O)=O)c(F)c1 | > 100 µM | – | –
CC(Cc1ccc(C(C)(C)C)cc1)C(=O)N[C@H](C)c1ccc(NS(C)(=O)=O)cc1 (mixture of isomers) | > 100 µM | 0.27 µM | –
C[C@@H](NC(=O)NCc1ccc(C(C)(C)C)cc1)c1ccc(NS(C)(=O)=O)cc1 | > 100 µM | 0.68 µM | –
C=Cc1cc([C@@H](C)NC(=O)/C(C)=C/c2ccc(C(C)(C)C)cc2)ccc1NS(C)(=O)=O | > 100 µM | – | 2
C[C@@H](NC(=S)/C=C/c1ccc(C(C)(C)C)cc1)c1ccc(NS(C)(=O)=O)cc1 | > 100 µM | 5 µM | –

Results, then the compound that gave them:

EC50 [1] | IC50 [2] | Ratio IC50 [3] | SMILES
> 100 µM | – | – | C[C@@H](NC(=O)COc1ccc(C(C)(C)C)cc1)c1ccc(NS(C)(=O)=O)cc1
> 100 µM | – | – | C/C(=C\c1ccc(C(C)(C)C)cc1)C(=O)N[C@H](C)c1ccc(NS(C)(=O)=O)cc1
> 100 µM | 0.16 µM | – | C[C@@H](NC(=O)/C=C/c1ccc(C(C)(C)C)cc1)c1ccc(NS(C)(=O)=O)cc1
> 100 µM | – | – | C[C@@H](N/C(COc1ccc(C(C)(C)C)cc1)=N/C#N)c1ccc(NS(C)(=O)=O)cc1
> 100 µM | 0.3 µM | – | C[C@@H](NC(=S)CCc1ccc(C(C)(C)C)cc1)c1ccc(NS(C)(=O)=O)cc1
> 100 µM | – | – | C[C@@H](NC(=S)COc1ccc(C(C)(C)C)cc1)c1ccc(NS(C)(=O)=O)cc1
> 100 µM | 0.24 µM | – | C[C@@H](NC(=O)CCc1ccc(C(C)(C)C)cc1)c1ccc(NS(C)(=O)=O)cc1
> 100 µM | – | – | C[C@@H](NC(=O)COc1ccc(C(C)(C)C)cc1)c1ccc(NS(C)(=O)=O)c(F)c1
